9 compounds from ChEMBL document CHEMBL4428114, “An LP1 analogue, selective MOR agonist with a peculiar pharmacological profile, used to scrutiny the ligand binding domain” (Bioorg Med Chem, 2016) can be followed below.

Assay [1] addresses T1, Mu-type opioid receptor (Homo sapiens, UniProt P35372). Description: Displacement of [3H]DAMGO from MOR in HEK293 cells. Format: cell-based.
The target of assay [2] is Kappa-type opioid receptor (Rattus norvegicus, UniProt P34975). Description: Displacement of [3H]U69593 from rat KOR expressed in CHO cells. Format: cell-based. A general note: In a radioligand displacement assay an active substance lowers the binding of a labelled ligand.
Sequence of Kappa-type opioid receptor (Rattus norvegicus, UniProt P34975) (P34975 whole entry): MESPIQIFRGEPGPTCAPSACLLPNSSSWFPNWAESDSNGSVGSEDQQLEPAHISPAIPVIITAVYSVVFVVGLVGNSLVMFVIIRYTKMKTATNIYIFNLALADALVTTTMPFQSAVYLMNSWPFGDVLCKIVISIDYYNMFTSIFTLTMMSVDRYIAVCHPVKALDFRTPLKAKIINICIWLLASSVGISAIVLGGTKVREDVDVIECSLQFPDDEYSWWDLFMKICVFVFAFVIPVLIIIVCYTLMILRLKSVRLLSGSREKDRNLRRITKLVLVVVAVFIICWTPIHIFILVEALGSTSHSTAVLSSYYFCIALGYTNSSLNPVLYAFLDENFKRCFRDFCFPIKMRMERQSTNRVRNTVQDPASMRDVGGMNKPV
Assay [3] addresses Delta-type opioid receptor (Homo sapiens, UniProt P41143). Description: Displacement of [3H]DPDPE from human DOR expressed in CHO cells. Format: cell-based.
A short description of assay [4]: Selectivity ratio of Ki for displacement of [3H]U69593 from rat KOR expressed in CHO cells to Ki for displacement of [3H]DAMGO from MOR in HEK293 cells. It is filed as cell-based.
The species entered for assay [5] is Homo sapiens. The assay can be described thus: Selectivity ratio of Ki for displacement of [3H]DPDPE from human DOR expressed in CHO cells to Ki for displacement of [3H]DAMGO from MOR in HEK293 cells. It is filed as cell-based.
In assay [6] the target is Mu-type opioid receptor (Cavia porcellus) (UniProt P97266). The assay can be described thus: Agonist activity at MOR in Dunkin-Hartley guinea pig ileum assessed as inhibition of electrically-evoked contractions. It is filed as tissue-based. The method in brief:
(§1)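 Guinea-pig ileum strips held under a 2 g load and equilibrated for 60 min. Contractions were evoked by transmural single pulses (0.1 Hz, 0.3 ms, 200 mA), followed by a further 60–90 min equilibration with repeated Krebs changes. Compound was added cumulatively, at least 5 min per step. Inhibition was expressed as percentage change from baseline, with EC50 from non-linear curve fitting (n = 6–8).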

For assay [7] the target is unchanged. Description: Agonist activity at MOR in Dunkin-Hartley guinea pig ileum assessed as inhibition of electrically-evoked contractions in presence of opioid receptor antagonist naloxone. It is filed as tissue-based. In short, it runs like this:
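Cumulative concentration–response curves were run on electrically stimulated guinea-pig ileum strips (2 g load; 0.1 Hz, 0.3 ms, 200 mA) with a single naloxone concentration of 10^-6 M. […]. Contractions were scored as percentage change from baseline.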

Assay [8] shares this target. Description: Agonist activity at MOR in Dunkin-Hartley guinea pig ileum assessed as inhibition of electrically-evoked contractions in presence of mu-opioid receptor antagonist naloxonazine. It is filed as tissue-based. In short, it runs like this: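 Electrically stimulated guinea-pig ileum strips (2 g load; single pulses 0.1 Hz, 0.3 ms, 200 mA) were tested with naloxonazine present at 10^-6 M. Agonist was added cumulatively, at least 5 min apart, after 60–90 min equilibration in Krebs. Response was taken as percentage inhibition from baseline, with EC50 by non-linear fitting (n = 6–8).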

For assay [9] the target is unchanged. The assay can be described thus: Agonist activity at MOR in Dunkin-Hartley guinea pig ileum assessed as inhibition of electrically-evoked contractions in presence of kappa-opioid receptor antagonist norBNI. It is filed as tissue-based. In short, it runs like this:
as §1

The target is the same in assay [10]. The assay can be described thus: Agonist activity at MOR in Dunkin-Hartley guinea pig ileum assessed as inhibition of electrically-evoked contractions in presence of mu-opioid receptor agonist DAMGO. Format: tissue-based. In short, it runs like this: as §1
Assay [11] concerns Mus musculus. The assay can be described thus: Antinociceptive activity in ip dosed CB1 mouse assessed as increase in tail flick latency after 30 mins. Format: functional, organism-based.
For assay [12], the system named is Mus musculus. The assay can be described thus: Antinociceptive activity in CB1 mouse assessed as increase in tail flick latency at 5 mg/kg, ip up to 90 mins. Format: functional, organism-based.
Assay [13] relates to Mus musculus. Description: Antinociceptive activity in CB1 mouse assessed as increase in tail flick latency at 5 mg/kg, ip administered 45 mins post naloxone challenge measured up to 90 mins in presence of naloxone. It is filed as functional, organism-based. The method in brief: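 Naloxone was given at 3 mg/kg ip, 45 min before 5 mg/kg ip test compound, in male Swiss CB1 mice (25–30 g). Infrared tail-flick latency (lower third of tail, 10 s cutoff, baseline mean of three readings) was measured at 30, 60 and 90 min post-injection (n = 8).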
For orientation: In hot-plate and tail-flick tests a longer latency is read as antinociception.

The target of assay [14] is T1, Mu-type opioid receptor. Description: Displacement of [3H]Diprenorphine from human MOR expressed in HEK293 cell membranes by liquid scintillation counting.
Assay [15] deals with Kappa-type opioid receptor (Homo sapiens, UniProt P41145). The assay can be described thus: Displacement of [3H]Diprenorphine from human KOR expressed in HEK293 cell membranes by liquid scintillation counting.
Sequence of Kappa-type opioid receptor (Homo sapiens, UniProt P41145) (P41145 whole entry): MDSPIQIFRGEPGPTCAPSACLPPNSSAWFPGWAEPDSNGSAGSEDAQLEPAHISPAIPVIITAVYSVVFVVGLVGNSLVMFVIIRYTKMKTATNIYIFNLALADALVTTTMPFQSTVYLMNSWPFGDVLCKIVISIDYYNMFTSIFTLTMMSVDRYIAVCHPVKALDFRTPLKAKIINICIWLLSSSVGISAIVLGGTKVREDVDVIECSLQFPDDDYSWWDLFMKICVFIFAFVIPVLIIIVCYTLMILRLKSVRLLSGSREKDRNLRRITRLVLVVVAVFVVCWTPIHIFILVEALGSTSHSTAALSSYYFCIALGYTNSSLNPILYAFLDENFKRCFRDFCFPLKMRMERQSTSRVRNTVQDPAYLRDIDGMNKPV
For assay [16], the species on record is Homo sapiens. Description: Selectivity ratio of Ki for displacement of [3H]Diprenorphine from human KOR expressed in HEK293 cell membranes to Ki for displacement of [3H]Diprenorphine from human MOR expressed in HEK293 cell membranes.
The subject of assay [17] is Mus musculus. Description: Antinociceptive activity in CB1 mouse assessed as increase in tail flick latency at 5 mg/kg, ip after 60 mins. It is filed as functional, organism-based.

What is called Ki is the dissociation constant of the complex between target and ligand, obtained from inhibition or displacement. Higher therefore signals lower affinity.

Structures are written as SMILES. Activity calls are given as the source filed them.

Sequence of Mu-type opioid receptor (Cavia porcellus) (P97266 whole entry): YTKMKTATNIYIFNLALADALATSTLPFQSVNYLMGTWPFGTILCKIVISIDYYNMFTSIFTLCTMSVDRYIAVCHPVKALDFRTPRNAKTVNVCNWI
Sequence of Delta-type opioid receptor (P41143 whole entry): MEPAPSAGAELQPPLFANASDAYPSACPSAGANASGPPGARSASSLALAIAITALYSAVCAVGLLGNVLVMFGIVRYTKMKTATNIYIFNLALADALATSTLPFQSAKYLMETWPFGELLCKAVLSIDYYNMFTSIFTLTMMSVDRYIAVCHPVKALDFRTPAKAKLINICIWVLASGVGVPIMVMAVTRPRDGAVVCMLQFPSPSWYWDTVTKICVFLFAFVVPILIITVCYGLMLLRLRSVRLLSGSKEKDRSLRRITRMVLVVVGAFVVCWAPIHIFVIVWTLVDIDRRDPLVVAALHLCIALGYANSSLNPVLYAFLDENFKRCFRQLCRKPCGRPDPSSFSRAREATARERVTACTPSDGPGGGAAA
T1 sequence (P35372 whole entry): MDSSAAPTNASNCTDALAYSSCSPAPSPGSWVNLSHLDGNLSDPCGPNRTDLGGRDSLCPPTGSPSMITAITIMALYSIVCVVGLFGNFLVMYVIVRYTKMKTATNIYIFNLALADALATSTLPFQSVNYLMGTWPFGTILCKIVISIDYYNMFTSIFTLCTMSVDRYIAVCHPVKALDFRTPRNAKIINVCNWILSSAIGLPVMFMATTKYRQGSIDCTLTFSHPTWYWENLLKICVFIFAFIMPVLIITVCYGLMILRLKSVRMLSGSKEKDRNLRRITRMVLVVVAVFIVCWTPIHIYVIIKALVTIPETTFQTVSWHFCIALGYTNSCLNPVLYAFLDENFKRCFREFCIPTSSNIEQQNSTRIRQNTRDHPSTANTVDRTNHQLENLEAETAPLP

Take `C[C@H]1[C@H]2Cc3ccc(O)cc3[C@]1(C)CCN2CCC(=O)NCC(c1ccccc1)c1ccccc1`: the Ki on Mu-type opioid receptor [1] turned out to be 0.5 nM; in assay [2], 190 nM; in [3], 440 nM. For the same compound, the values for the Ratio Ki (in [4]; in the assay listed under Homo sapiens [5]) were 380 and 880, respectively. Moreover, the Activity result (in [6]; in the assay on Mus musculus [11]) was “Dose-dependent effect” each time. In addition, the pD2 was 6.8 in [6]; 6.4 in assay [7]; 6.5 in assay [8]; 6.9 in assay [9]; 7 in [10]. In the assay with Mus musculus [12], the result was Active. In addition, in the assay on Mus musculus [13], the outcome was inactive.
With `C[C@H]1[C@H]2Cc3ccc(O)cc3[C@]1(C)CCN2CCC(=O)NC(c1ccccc1)c1ccccc1`, the inhibition constant (Ki) at Mu-type opioid receptor [1] worked out at 84 nM; in [2] it was 680 nM; in [3] it was 2900 nM. In addition, the Ratio Ki in assay [4] is 8.09; in the assay listed under Homo sapiens [5], 34.5. For the same compound, the pD2 in assay [7] stood at 4.1.
As to `COc1ccsc1CNCC[C@@]1(c2ccccn2)CCC2(CCCC2)OC1`, the inhibitory constant (Ki) is 6 nM on Mu-type opioid receptor [14] and below 10000 nM in [15]. Moreover, in the assay listed under Homo sapiens [16], the Ratio Ki is 1670.
`CN1CC[C@]23c4c5ccc(O)c4O[C@H]2[C@@H](O)C=C[C@H]3[C@H]1C5`: the outcome in the assay on Mus musculus [12] and with Mus musculus [17] was Active.
Compound `C[C@H]1[C@H]2Cc3ccc(O)cc3[C@]1(C)CCN2CCC(=O)N1CCc2ccccc2C1c1ccccc1` (mixture of isomers) showed a Ki at Mu-type opioid receptor [1] of 96 nM.
In the case of `C[C@H]1[C@H]2Cc3ccc(O)cc3[C@]1(C)CCN2CCC(=O)N1CCc2ccccc2[C@@H]1c1ccccc1`, the inhibition constant Ki is 380 nM on Mu-type opioid receptor [1], 900 nM in assay [2] and 2900 nM in [3]. Moreover, the Ratio Ki in [4] turned out to be 12.5; in the assay filed under Homo sapiens [5], 35.
In the case of `C[C@H]1[C@H]2Cc3ccc(O)cc3[C@]1(C)CCN2CCC(=O)Nc1ccccc1`, in assay [2], the affinity corresponds to a Ki of 110 nM. The values for the Ratio Ki (in assay [4]; in the assay filed under Homo sapiens [5]) were 132 and 33.8, respectively.
Consider `C[C@H]1[C@H]2Cc3ccc(O)cc3[C@]1(C)CCN2CCC(=O)N1CCc2ccccc2[C@H]1c1ccccc1`, for which the results for the Ki (on Mu-type opioid receptor [1]; in assay [2]; in assay [3]) were 470 nM, 1900 nM and 7900 nM, respectively. Moreover, the Ratio Ki in assay [4] stood at 4.04; in the assay filed under Homo sapiens [5], 16.8.
For `C[C@H]1[C@H]2Cc3ccc(O)cc3[C@]1(C)CCN2CCC(=O)N(C)C(c1ccccc1)c1ccccc1`, the inhibition constant (Ki) at Mu-type opioid receptor [1] is 160 nM; in assay [2], 370 nM; in assay [3] it was 1400 nM. For the same compound, the Ratio Ki in assay [4] worked out at 2.31; in the assay listed under Homo sapiens [5] it was 8.75. The pD2 in assay [6] is 5.7.
